Source: ChEMBL document CHEMBL1123488, “Agents for the treatment of brain edema. 2. [(2,3,9,9a-Tetrahydro-3-oxo-9a-substituted-1H-fluoren-7-yl)oxy]+ ++alkanoi c acids and some of their analogues” (J Med Chem, 1986)

How the values were obtained:
[1] = species: Felis catus; assay: Compound was tested for inhibition of chloride ion uptake in cat cerebrocortical slices at concentration of (10e-7) M; format: functional
In short: (§1)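 Slices were incubated 60 min at 22 °C in 27 mM K+ medium with 5 mM HCO3- added for the last 40 min, with the compound present throughout. Slices were then filtered off, reweighed and homogenized (10% w/v) in 1 N perchloric acid. The supernatant was assayed for electrolytes, expressed as µmol/g initial wet weight. Two-tailed t-test versus 27 K + HCO3-.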

[2] = test system: Felis catus; assay: In vivo activity in the acceleration-deceleration head injury assay at dose of 2.5 mg/kg; 8-19
[3] = species: Felis catus; assay: Compound was tested for inhibition of sodium ion uptake in cat cerebrocortical slices at concentration of (10e-10) M; format: functional
[4] = species: Felis catus; assay: Compound was tested for inhibition of K+ ion uptake in cat cerebrocortical slices at concentration of (10e-9) M; format: functional; in short: as §1
[5] = species: Felis catus; assay: Compound was tested for inhibition of K+ ion uptake in cat cerebrocortical slices at concentration of (10e-10) M; format: functional; in short: as §1
[6] = species: Cavia porcellus; assay: Compound was tested for inhibition of sodium ion uptake in guinea pig cerebrocortical slices at concentration of (10e-9) M; format: functional
[7] = species: Cavia porcellus; assay: Compound was tested for inhibition of HCO3- dependent swelling of guinea pig cerebrocortical slices at concentration of (10e-6) M; format: functional
In short: (§2)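 Cerebrocortical slices were weighed and incubated in Warburg flasks at 22 °C in medium of KCl 27, NaCl 100, glucose 10 and KH2PO4 1.2 mmol/L (27 mM K+ HEPES). HCO3- (5 mM) was added from the side arm for the final 40 min, and the compound was present throughout the 60 min. Swelling = (final − initial wet weight)/initial wet weight × 100. Two-tailed t-test versus 27 K + HCO3-.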

[8] = species: Cavia porcellus; assay: Compound was tested for inhibition of HCO3- dependent swelling of guinea pig cerebrocortical slices at concentration of (10e-9) M; format: functional; in short: as §2
[9] = species: Felis catus; assay: Compound was tested for inhibition of chloride ion uptake in cat cerebrocortical slices at concentration of (10e-10) M; format: functional; in short: as §1
[10] = test system: Felis catus; assay: In vivo activity in the acceleration-deceleration head injury assay at dose of 2.5 mg/kg; 5/21
[11] = species: Felis catus; assay: Compound was tested for inhibition of K+ ion uptake in cat cerebrocortical slices at concentration of (10e-13) M; format: functional; in short: as §1
[12] = species: Cavia porcellus; assay: Compound was tested for inhibition of sodium ion uptake in guinea pig cerebrocortical slices at concentration of (10e-10) M; format: functional
[13] = species: Felis catus; assay: Compound was tested for inhibition of K+ ion uptake in cat cerebrocortical slices at concentration of (10e-7) M; format: functional; in short: as §1
[14] = species: Rattus norvegicus; assay: Compound was tested for inhibition of sodium ion uptake in rat cerebrocortical slices at concentration of (10e-8) M; format: functional
[15] = species: Cavia porcellus; assay: Compound was tested for inhibition of chloride ion uptake in guinea pig cerebrocortical slices at concentration of (10e-8) M; format: functional; in short: as §1
[16] = species: Cavia porcellus; assay: Compound was tested for inhibition of sodium ion uptake in guinea pig cerebrocortical slices at concentration of (10e-7) M; format: functional
[17] = species: Rattus norvegicus; assay: Compound was tested for inhibition of chloride ion uptake in rat cerebrocortical slices at concentration of (10e-8) M; format: functional; in short: as §1
[18] = species: Felis catus; assay: Compound was tested for inhibition of sodium ion uptake in cat cerebrocortical slices at concentration of (10e-9 )M; format: functional
[19] = species: Cavia porcellus; assay: Compound was tested for inhibition of sodium ion uptake in guinea pig cerebrocortical slices at concentration of (10e-8) M; format: functional
[20] = species: Cavia porcellus; assay: Compound was tested for inhibition of potassium ion uptake in guinea pig cerebrocortical slices at concentration of (10e-12) M; format: functional; in short: as §1
[21] = species: Cavia porcellus; assay: Compound was tested for inhibition of sodium ion uptake in guinea pig cerebrocortical slices at concentration of (10e-11) M; format: functional
[22] = test system: Felis catus; assay: In vivo activity in the acceleration-deceleration head injury assay at dose of 1 mg/kg; 14/25
[23] = test system: Felis catus; assay: In vivo activity in the acceleration-deceleration head injury assay at dose of 5 mg/kg; 7/22
[24] = species: Felis catus; assay: Compound was tested for inhibition of HCO3- dependent swelling of cat cerebrocortical slices at concentration of (10e-7) M; format: functional; in short: as §2
[25] = test system: Felis catus; assay: In vivo activity in the acceleration-deceleration head injury assay at dose of 10 mg/kg; 15/19
[26] = species: Cavia porcellus; assay: Compound was tested for inhibition of HCO3- dependent swelling of guinea pig cerebrocortical slices at concentration of (10e-8) M; format: functional; in short: as §2
[27] = species: Felis catus; assay: Compound was tested for inhibition of K+ ion uptake in cat cerebrocortical slices at concentration of (10e-11) M; format: functional; in short: as §1
[28] = species: Rattus norvegicus; assay: Compound was tested for inhibition of sodium ion uptake in rat cerebrocortical slices at concentration of (10e-6) M; format: functional
[29] = species: Felis catus; assay: Compound was tested for inhibition of sodium ion uptake in cat cerebrocortical slices at concentration of (10e-8) M; format: functional
[30] = species: Felis catus; assay: Compound was tested for inhibition of sodium ion uptake in cat cerebrocortical slices at concentration of (10e-13) M; format: functional
[31] = species: Rattus norvegicus; assay: Compound was tested for inhibition of potassium ion uptake in rat cerebrocortical slices at concentration of (10e-6) M; format: functional
[32] = species: Rattus norvegicus; assay: Compound was tested for inhibition of chloride ion uptake in rat cerebrocortical slices at concentration of (10e-6) M; format: functional; in short: as §1
[33] = species: Felis catus; assay: Compound was tested for inhibition of chloride ion uptake in cat cerebrocortical slices at concentration of (10e-8) M; format: functional; in short: as §1
[34] = species: Cavia porcellus; assay: Compound was tested for inhibition of potassium ion uptake in guinea pig cerebrocortical slices at concentration of (10e-7) M; format: functional; in short: as §1
[35] = species: Cavia porcellus; assay: Compound was tested for inhibition of potassium ion uptake in guinea pig cerebrocortical slices at concentration of (10e-10) M; format: functional; in short: as §1
[36] = species: Rattus norvegicus; assay: Compound was tested for inhibition of chloride ion uptake in rat cerebrocortical slices at concentration of (10e-4) M; format: functional; in short: as §1
[37] = species: Felis catus; assay: Compound was tested for inhibition of sodium ion uptake in cat cerebrocortical slices at concentration of (10e-7) M; format: functional
[38] = species: Rattus norvegicus; assay: Compound was tested for inhibition of HCO3- dependent swelling of rat cerebrocortical slices at concentration of (10e-8) M; format: functional; in short: as §2
[39] = species: Cavia porcellus; assay: Compound was tested for inhibition of HCO3- dependent swelling of guinea pig cerebrocortical slices at concentration of (10e-10) M; format: functional; in short: as §2
[40] = species: Felis catus; assay: Compound was tested for inhibition of chloride ion uptake in cat cerebrocortical slices at concentration of (10e-9) M; format: functional; in short: as §1
[41] = species: Felis catus; assay: Compound was tested for inhibition of chloride ion uptake in cat cerebrocortical slices at concentration of (10e-12) M; format: functional; in short: as §1
[42] = species: Cavia porcellus; assay: Compound was tested for inhibition of sodium ion uptake in guinea pig cerebrocortical slices at concentration of (10e-12) M; format: functional
[43] = species: Cavia porcellus; assay: Compound was tested for inhibition of potassium ion uptake in guinea pig cerebrocortical slices at concentration of (10e-8) M; format: functional; in short: as §1
[44] = species: Rattus norvegicus; assay: Compound was tested for inhibition of sodium ion uptake in rat cerebrocortical slices at concentration of (10e-4) M; format: functional
[45] = species: Rattus norvegicus; assay: Compound was tested for inhibition of HCO3- dependent swelling of rat cerebrocortical slices at concentration of (10e-4) M; format: functional; in short: as §2

Which Activity [1] does the source give for `CCCC12CCC(=O)C=C1c1c(cc(OCC(=O)O)c(Cl)c1Cl)C2` (single isomer, unassigned; (+)) here?
Its Activity is 86.9.

And the Deaths [2]?
The Deaths was 8.

And the Activity [3]?
Its Activity is 86.9.

What about the Activity [4] of the same compound?
The Activity was 86.

What about the Activity [5] of the same compound?
Its Activity is 86.9.

And the Activity [6]?
Its Activity is 110.

And the Swelling [7]?
The Swelling was 26.8%.

And the Swelling [8]?
Its Swelling is 26.2%.

And the Activity [9]?
The Activity was 91.9.

And the Deaths [10]?
The Deaths was 5.

And the Activity [11]?
Its Activity is 87.6.

What about the Activity [12] of the same compound?
The Activity was 108.3.

What about the Activity [13] of the same compound?
Its Activity is 83.9.

And the Activity [14]?
Its Activity is 118.9.

And the Activity [15]?
The Activity was 103.8.

What about the Activity [16] of the same compound?
The Activity was 125.4.

And the Activity [17]?
Its Activity is 101.4.

What about the Activity [18] of the same compound?
Its Activity is 85.6.

And the Activity [19]?
Its Activity is 108.6.

What about the Activity [20] of the same compound?
The Activity was 87.7.

What about the Activity [21] of the same compound?
Its Activity is 103.4.

What about the Deaths [22] of the same compound?
Its Deaths is 14.

What about the Deaths [23] of the same compound?
Its Deaths is 7.

What about the Swelling [24] of the same compound?
The Swelling was 20%.

What about the Deaths [25] of the same compound?
Its Deaths is 15.

What about the Swelling [26] of the same compound?
Its Swelling is 24.4%.

What about the Activity [27] of the same compound?
Its Activity is 88.8.

And the Activity [28]?
The Activity was 127.

And the Activity [29]?
The Activity was 87.2.

And the Activity [30]?
Its Activity is 107.3.

What about the Activity [31] of the same compound?
Its Activity is 71.9.

What about the Activity [32] of the same compound?
Its Activity is 101.5.

And the Activity [33]?
The Activity was 89.1.

What about the Activity [34] of the same compound?
Its Activity is 88.1.

What about the Activity [35] of the same compound?
Its Activity is 101.3.

What about the Activity [36] of the same compound?
The Activity was 92.3.

What about the Activity [37] of the same compound?
The Activity was 86.

And the Swelling [38]?
The Swelling was 20.9%.

And the Swelling [39]?
The Swelling was 26.8%.

What about the Activity [40] of the same compound?
The Activity was 89.3.

And the Activity [41]?
The Activity was 90.5.

What about the Activity [42] of the same compound?
The Activity was 104.7.

And the Activity [43]?
Its Activity is 90.8.

And the Activity [44]?
Its Activity is 112.1.

And the Swelling [45]?
Its Swelling is 22.8%.
